Reference: ChEMBL document CHEMBL1128238, “Synthesis and structure-activity relationships of dequalinium analogues as K+ channel blockers. Investigations on the role of the charged heterocycle” (J Med Chem, 1995)
pIC50: −log10 of the molar value. Values belong to the compound of their own block, whether it stands above or below them.

Columns and labels:
Rattus norvegicus [1] = organism: Rattus norvegicus; experiment: Ratio of the concentrations of the test compound and dequalinium that cause 50% inhibition, as determined in the same experiment was reported. (number of neurons tested, n=3).; type: functional
In short: (§1)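 AHP inhibition recorded in cultured rat sympathetic neurones. Each compound was applied at two to four concentrations on at least three cells, generally not above 10–30 μM.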

Rattus norvegicus [2] = organism: Rattus norvegicus; experiment: Ability to inhibit after-hyperpolarization (AHP) in cultured rat sympathetic neurons. (number of neurons tested, n=3).; type: functional; details: Sympathetic neuron
In short: (§2)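 SK(Ca) block judged from inhibition of the after-hyperpolarization in cultured rat sympathetic neurones. Each compound was tested at two to four concentrations on at least three cells. Test concentrations above 10–30 μM were generally avoided. The time course of block onset was also noted.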

Rattus norvegicus [3] = organism: Rattus norvegicus; experiment: Ability to inhibit after-hyperpolarization (AHP) in cultured rat sympathetic neurons. (number of neurons tested, n=5).; type: functional; details: Sympathetic neuron; in short: as §2
Rattus norvegicus [4] = organism: Rattus norvegicus; experiment: Ratio of the concentrations of the test compound and dequalinium that cause 50% inhibition, as determined in the same experiment was reported. (number of neurons tested, n=5).; type: functional; in short: as §1
Rattus norvegicus [5] = organism: Rattus norvegicus; experiment: Ratio of the concentrations of the test compound and dequalinium that cause 50% inhibition, as determined in the same experiment was reported. (number of neurons tested, n=4).; type: functional; in short: as §1
Rattus norvegicus [6] = organism: Rattus norvegicus; experiment: Ability to inhibit after-hyperpolarization (AHP) in cultured rat sympathetic neurons. (number of neurons tested, n=4).; type: functional; details: Sympathetic neuron; in short: as §2
Rattus norvegicus [7] = organism: Rattus norvegicus; experiment: Ability to inhibit after-hyperpolarization (AHP) in cultured rat sympathetic neurons. (number of neurons tested, n=7).; type: functional; details: Sympathetic neuron
In short: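 SK(Ca) block measured as inhibition of the after-hyperpolarization in cultured rat sympathetic neurones. Each compound was tested at two to four concentrations on at least three cells, generally not above 10–30 μM. Onset of block was also timed. The 50%-inhibitory concentration was determined.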

Rattus norvegicus [8] = organism: Rattus norvegicus; experiment: Ratio of the concentrations of the test compound and dequalinium that cause 50% inhibition, as determined in the same experiment was reported. (number of neurons tested, n=7).; type: functional
In short: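 AHP inhibition in cultured rat sympathetic neurones, with each compound at two to four concentrations on at least three cells. The equieffective molar ratio is the test compound's 50%-inhibitory concentration divided by that of dequalinium, both determined in the same experiment.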

Rattus norvegicus [9] = organism: Rattus norvegicus; experiment: Ability to inhibit after-hyperpolarization (AHP) in cultured rat sympathetic neurons. (number of neurons tested, n=6).; type: functional; details: Sympathetic neuron; in short: as §2
Rattus norvegicus [10] = organism: Rattus norvegicus; experiment: Ratio of the concentrations of the test compound and dequalinium that cause 50% inhibition, as determined in the same experiment was reported. (number of neurons tested, n=6).; type: functional; in short: as §1
Rattus norvegicus [11] = organism: Rattus norvegicus; experiment: Ability to inhibit after-hyperpolarization (AHP) in cultured rat sympathetic neurons. (number of neurons tested, n=18).; type: functional; details: Sympathetic neuron; in short: as §2
Rattus norvegicus [12] = organism: Rattus norvegicus; experiment: Ratio of the concentrations of the test compound and dequalinium that cause 50% inhibition, as determined in the same experiment was reported. (number of neurons tested, n=18).; type: functional; in short: as §1
Rattus norvegicus [13] = organism: Rattus norvegicus; experiment: cells; details: Sympathetic neuron

pIC50 (Rattus norvegicus [2]): 5.26
SMILES: Nc1ccnc(NCCCCCCCCCCNc2cc(N)ccn2)c1
EMR (Rattus norvegicus [1]): 5

pIC50 (Rattus norvegicus [3]): 6.00
SMILES: Nc1c2c([n+](CCCCCCCCCC[n+]3c4c(c(N)c5ccccc53)CCCC4)c3ccccc13)CCCC2
EMR (Rattus norvegicus [4]): 0.9

pIC50 (Rattus norvegicus [6]): < 5.00
SMILES: Cc1n(C)c2ccccc2[n+]1CCCCCCCCCC[n+]1c(C)n(C)c2ccccc21.O.O.[Cl-].[Cl-]
EMR (Rattus norvegicus [5]): >10

SMILES: Nc1cc[n+](CCCC#CC#CCCC[n+]2ccc(N)cc2)cc1.O.O.[Cl-].[Cl-]
EMR (Rattus norvegicus [5]): 4.7

pIC50 (Rattus norvegicus [3]): < 5.00
SMILES: C[n+]1cccnc1NCCCCCCCCCCNc1nccc[n+]1C
EMR (Rattus norvegicus [4]): >10

SMILES: Nc1cc[n+](CCCCCCCCCC[n+]2ccc(N)cc2)cc1
pIC50 (Rattus norvegicus [7]): 4.46
EMR (Rattus norvegicus [8]): 33

pIC50 (Rattus norvegicus [6]): < 4.52
SMILES: O=[N+]([O-])c1cc[n+]([O-])c(NCCCCCCCCCCNc2cc([N+](=O)[O-])cc[n+]2[O-])c1
EMR (Rattus norvegicus [5]): >30

pIC50 (Rattus norvegicus [2]): 5.26
SMILES: CCCCCCCCCC[n+]1c(C)cc(N)c2ccccc21
EMR (Rattus norvegicus [1]): 4.7

pIC50 (Rattus norvegicus [3]): 5.33
SMILES: Brc1c[n+](CCCCCCCCCC[n+]2cc(Br)c3ccccc3c2)cc2ccccc12
EMR (Rattus norvegicus [4]): 7.6

SMILES: c1ccc2c[n+](CCCCCCCCCC[n+]3ccc4ccccc4c3)ccc2c1
pIC50 (Rattus norvegicus [3]): 4.60
EMR (Rattus norvegicus [4]): 80

pIC50 (Rattus norvegicus [9]): 4.14
SMILES: C[n+]1c(CCCCCCCCCCc2ccc3ccccc3[n+]2C)ccc2ccccc21
EMR (Rattus norvegicus [10]): 130

pIC50 (Rattus norvegicus [6]): 4.68
SMILES: C[n+]1c(CCCCCCCCCCCCc2ccc3ccccc3[n+]2C)ccc2ccccc21
EMR (Rattus norvegicus [5]): 33

pIC50 (Rattus norvegicus [3]): 4.68
SMILES: [Br-].[Br-].c1ccc2c(c1)ccc[n+]2CCCCCCCCCC[n+]1cccc2ccccc21
EMR (Rattus norvegicus [4]): 15

SMILES: CCCC[n+]1c(C)cc(N)c2ccccc21
EMR (Rattus norvegicus [1]): 12

pIC50 (Rattus norvegicus [2]): 5.02
SMILES: COc1cc(CCCCCCCCCCc2cc(OC)c3ccccc3[n+]2C)[n+](C)c2ccccc12
EMR (Rattus norvegicus [1]): 27

pIC50 (Rattus norvegicus [2]): 5.80
SMILES: Cc1cc(N)c2ccccc2[n+]1CCCC#CC#CCCC[n+]1c(C)cc(N)c2ccccc21
EMR (Rattus norvegicus [1]): 2.4

pIC50 (Rattus norvegicus [2]): 5.17
SMILES: c1ccc2c(NCCCCCCCCCCNc3c4ccccc4nc4ccccc34)c3ccccc3nc2c1
EMR (Rattus norvegicus [1]): 12.2

pIC50 (Rattus norvegicus [6]): 4.80
SMILES: Cn1c[n+](CCCCCCCCCC[n+]2cn(C)c3ccccc32)c2ccccc21
EMR (Rattus norvegicus [5]): 77

pIC50 (Rattus norvegicus [2]): 4.74
SMILES: CC[N+](CC)(CC)CCCCCCCCCC[n+]1c(C)cc(N)c2ccccc21.[I-].[I-]
EMR (Rattus norvegicus [1]): 17

pIC50 (Rattus norvegicus [11]): 6.13
SMILES: Cc1cc(N)c2ccccc2[n+]1CCCCCCCCCC[n+]1c(C)cc(N)c2ccccc21.[Cl-].[Cl-] [DEQUALINIUM CHLORIDE]
EMR (Rattus norvegicus [12]): 1

pIC50 (Rattus norvegicus [13]): 4.52
SMILES: Nc1c2c(nc3ccccc13)CCCC2 [TACRINE]
